# Experimental data taken from ChEMBL document CHEMBL4350998, “Design, synthesis, and structure-activity relationship studies of l-amino alcohol derivatives as broad-spectrum antifungal agents” (Eur J Med Chem, 2019).
# What was measured:
# Format in all cases: functional
# Candida albicans [1] = test: Antifungal activity against Candida albicans CPCC 400523 assessed as inhibition of visible microbial growth by NCCLS protocol based method
# Candida albicans [2] = test: Antifungal activity against Candida albicans ATCC SC5314 assessed as inhibition of visible microbial growth by NCCLS protocol based method
# Outline: (§1)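 Compounds dissolved in DMSO and serially diluted into growth medium. MIC was read as the lowest concentration that inhibited visible fungal growth.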
# Cryptococcus neoformans = test: Antifungal activity against Cryptococcus neoformans CGMCC 2.3161 assessed as inhibition of visible microbial growth by NCCLS protocol based method; outline: as §1
# Candida tropicalis = test: Antifungal activity against Candida tropicalis CGMCC 2.3739 assessed as inhibition of visible microbial growth by NCCLS protocol based method; outline: as §1
# Aspergillus fumigatus = test: Antifungal activity against Aspergillus fumigatus CGMCC 3.7795 assessed as inhibition of visible microbial growth by NCCLS protocol based method; outline: as §1
Compound,MIC (Candida albicans [1]) [µg/mL],MIC (Candida albicans [2]) [µg/mL],MIC (Cryptococcus neoformans) [µg/mL],MIC (Candida tropicalis) [µg/mL],MIC (Aspergillus fumigatus) [µg/mL]
O=C(N[C@@H](Cc1ccccc1)Cn1ccnc1)c1ccc(-c2ccccc2)c(F)c1,0.06,< 0.03,0.5,< 0.03,> 64
CC[C@H](C)[C@@H](Cn1ccnc1)NC(=O)c1ccc(-c2ccccc2)cc1Cl,0.25,0.06,> 64,0.125,> 64
CC[C@H](C)[C@@H](Cn1ccnc1)NC(=O)c1ccc(-c2ccccc2)cc1C,1,0.25,> 64,0.5,> 64
O=C(N[C@@H](Cc1ccccc1)Cn1ccnc1)c1ccc(-c2ccccc2)cc1F,0.06,< 0.03,> 64,< 0.03,> 64
C[C@@H](Cn1ccnc1)NC(=O)c1ccc(-c2ccccc2)cc1,4,0.5,> 64,0.25,1
CCC[C@@H](Cn1ccnc1)NC(=O)c1ccc(-c2ccccc2)cc1,0.06,< 0.03,2,< 0.03,4
CC[C@H](C)[C@@H](Cn1ccnc1)NC(=O)c1ccc(-c2ccccc2)c(F)c1,0.06,< 0.03,2,0.06,> 64
CC[C@H](C)[C@@H](Cn1ccnc1)NC(=O)c1ccc(-c2cccc(F)c2)cc1,0.125,< 0.03,2,0.06,> 64
CC[C@H](C)[C@@H](Cn1ccnc1)NC(=O)c1ccc(-c2ccccc2)c(Cl)c1,4,0.5,4,0.25,> 64

# Second part, the compound after the results:
MIC (Candida albicans [1]) [µg/mL],MIC (Candida albicans [2]) [µg/mL],MIC (Cryptococcus neoformans) [µg/mL],MIC (Candida tropicalis) [µg/mL],MIC (Aspergillus fumigatus) [µg/mL],Compound
> 16,> 16,> 64,2,> 64,CC[C@H](C)[C@@H](Cn1ccnc1)NC(=O)c1ccc(-c2ccccc2)c(C)c1
0.06,< 0.03,1,0.06,> 64,CC[C@H](C)[C@@H](Cn1ccnc1)NC(=O)c1ccc(-c2ccccc2F)cc1
0.06,< 0.03,2,0.06,> 64,CC(C)[C@@H](Cn1ccnc1)NC(=O)c1ccc(-c2ccccc2)c(F)c1
0.25,0.125,> 64,0.25,2,CC[C@H](C)[C@@H](Cn1cncn1)NC(=O)c1ccc(-c2ccccc2)cc1F
< 0.03,< 0.03,0.5,< 0.03,> 64,CC[C@H](C)[C@@H](Cn1ccnc1)NC(=O)c1ccc(-c2ccccc2)cc1
0.06,< 0.03,4,< 0.03,> 64,CC(C)C[C@@H](Cn1ccnc1)NC(=O)c1ccc(-c2ccccc2)c(F)c1
< 0.03,< 0.03,< 0.125,< 0.03,< 0.125,CCC(C)n1ncn(-c2ccc(N3CCN(c4ccc(OCC5COC(Cn6cncn6)(c6ccc(Cl)cc6Cl)O5)cc4)CC3)cc2)c1=O (stereo not given) [ITRACONAZOLE]
< 0.03,< 0.03,1,< 0.03,> 64,CC(C)C[C@@H](Cn1ccnc1)NC(=O)c1ccc(-c2ccccc2)cc1
0.25,0.125,1,0.125,> 64,CC[C@H](C)[C@@H](Cn1ccnc1)NC(=O)c1ccc(-c2ccc(F)cc2)cc1
0.06,< 0.03,2,0.06,> 64,CC(C)[C@@H](Cn1ccnc1)NC(=O)c1ccc(-c2cccc(F)c2)cc1
> 16,> 16,> 64,8,> 64,CC(C)[C@H](Cn1ccnc1)NC(=O)c1ccc(-c2ccccc2)cc1
